Screening results (PubChem BioAssay)
Only some compounds are listed: those with a hit (about 4.9% of all), similar ones and a draw of the others.
NPY2 pot ag – NPY-Y2 potentiators or agonists, primary screen, cell-based. Neuropeptide Y receptor type 2 (Homo sapiens), P49146. cells expressing NPY-Y2, potentiator/agonist read-out. activation, % at 3.6 µM. 0.45% of 220,000 active; in the data active means activation above about 27%;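 further: cells stimulated with NPY near EC25 plus isoproterenol at EC100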
NPY Y2 blocker – NPY-Y2 receptor antagonists, primary screen, cell-based | 0.99% of 140,000 active | Neuropeptide Y receptor type 2 (Homo sapiens), P49146 | inhibition, % at 2.7 µM | NPY-Y2 expressing cells, antagonist mode | AID 793, 2007; in the data active means inhibition above about 17%
NPY-Y1 PAM-ag – NPY-Y1 receptor potentiators or agonists, primary screen, cell-based; 0.37% of 220,000 active; activation, % at 3.6 µM; NPY-Y1 expressing cells, potentiator/agonist activation; in the data active means activation above about 33%, passing the limit was not always enough;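 further: cells stimulated with NPY at EC10 then isoproterenol at EC100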
Target sequence (P25929 whole entry, looked up): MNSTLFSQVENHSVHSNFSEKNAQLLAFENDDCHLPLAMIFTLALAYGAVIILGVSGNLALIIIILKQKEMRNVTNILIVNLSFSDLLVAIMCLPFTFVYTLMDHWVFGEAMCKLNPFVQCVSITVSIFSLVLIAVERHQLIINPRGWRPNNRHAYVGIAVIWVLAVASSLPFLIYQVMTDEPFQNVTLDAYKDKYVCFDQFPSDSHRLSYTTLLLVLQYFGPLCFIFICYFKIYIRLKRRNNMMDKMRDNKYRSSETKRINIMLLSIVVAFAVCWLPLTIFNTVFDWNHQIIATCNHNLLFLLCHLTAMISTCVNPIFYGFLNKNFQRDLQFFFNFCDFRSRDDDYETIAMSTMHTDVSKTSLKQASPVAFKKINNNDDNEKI
WT yeast gro inh – growth inhibition of WT strain, primary screen, mitochondrial fusion inhibitor project, WT and mutant strains, chemical genetic; 2.1% of 190,000 active; inhibition, % at 10 µM; mitochondrial fusion phenotypic screen; in the data active means inhibition above about 58%; tested in S. cerevisiae
NPY Y1 blocker – NPY-Y1 receptor antagonists, primary screen, cell-based; Neuropeptide Y receptor type 1 (Homo sapiens), P25929; HEK293-CNG Y1 cells, membrane potential fluorescence; NPY at EC95, then isoproterenol; inhibition, % at 3.6 µM; 1% of 200,000 active; AID 1040, 2008;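 active means inhibition above the campaign mean inhibition of all tested compounds plus 3 SD, cut at about 20% in these data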
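Material: Y1- and CNG-channel-expressing HEK293 cells / Probe or stimulus: NPY 25 nM then isoproterenol 1 µM plus Ro 20-1724 25 µM / Doses: 3.6 µM single dose, DMSO 0.4% / Schedule: compound incubation 1 h at room temperature, readout 45 min post-stimulation / Signal: membrane potential fluorescence / Benchmarks: isoproterenol-only wells as full block versus NPY-plus-isoproterenol wells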
RAM inhibit – inhibitors of the yeast RAM network, primary screen, dse1pr::URA3 reporter, 5-FOA selection; S. cerevisiae dse1pr::URA3 reporter, 5-FOA growth OD615, 2 d; analog-sensitive cbk1-as2 kinase mutant strain; inhibition, % at 50 µM; 1.8% of 190,000 active; AID 868, 2007;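 active means inhibition above a set limit, 3 SD over mean compound inhibition, cut at about 8.4% in these data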;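 further: inhibition rescues growth on 5-FOA so higher OD means more RAM inhibition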
RAM efflux-def – 5-FOA growth of efflux-deficient control yeast, dose response, counter-screen for RAM network inhibitor project, S. cerevisiae, OD615 | shares compounds with RAM inhibit | S. cerevisiae efflux-deficient reporter strain, 5-FOA growth OD615, 2 days | max inhibition, % | 1,200 tested, under 10 active; call rule not given here
A number is an active result; n = inactive; x = not tested or not shown.

SMILES	NPY2 pot ag	NPY Y2 blocker	NPY-Y1 PAM-ag	WT yeast gro inh	NPY Y1 blocker	RAM inhibit	RAM efflux-def
CCCOc1ccc(-c2nc(OCC)c3ccccc3n2)cc1	n	n	n	60	n	13	n
COc1cc(C2C=C(C34CC5CC(CC(C5)C3)C4)NC(=S)N2)cc(OC)c1OC (configuration not stated)	n	n	n	n	n	n	x
CN1CCN(CCCN(Cc2ccco2)C(=S)Nc2ccc(Cl)cc2)CC1	n	x	n	n	n	n	x
O=C(COc1cccc(F)c1)N1c2ccccc2Sc2ccccc21	n	n	n	n	n	15	n
COc1ccc(C2CC(c3ccc(OC)cc3)n3nc(NC(=O)c4cccs4)nc3N2)cc1 (configuration not stated)	n	n	n	n	n	n	x
CCOc1ccc(-c2nnc3ccc(SCc4ccc(C(=O)OC)o4)nn23)cc1	n	n	n	n	n	11.9	n
CC1Cc2ccccc2N1C(=O)C1CCN(S(=O)(=O)c2cccs2)CC1 (configuration not stated)	n	n	n	n	n	n	x
COc1ccc(Cl)cc1NC(=O)C(C)OC(=O)c1ccc(NS(=O)(=O)c2ccc3[nH]c(=O)[nH]c3c2)cc1 (configuration not stated)	n	n	n	n	n	n	x
O=S(=O)(c1ccccc1)N1CCN=C1SCc1ccc(Cl)c(Cl)c1	n	n	n	n	n	12	n
CCCn1c2c(c(O)c(C(=O)Nc3ccccc3)c1=O)CCCC2	n	n	n	n	n	11.5	n
O=C(O)c1cccc(NC(CNS(=O)(=O)c2ccc(Cl)cc2)c2ccccc2)c1 (configuration not stated)	n	x	n	n	n	n	x
Cc1cc(C)nc(N2CCC(C(=O)NNC(=O)Cc3ccccc3)CC2)n1	n	x	n	x	x	x	x
O=C(OCC#CCSc1nnc(-c2ccccc2)o1)c1ccco1	n	n	n	n	n	n	x
Cc1ccc(Oc2ccc(NC(=O)CCC(=O)OCC(=O)c3cccs3)cc2)cc1C	n	n	n	n	n	12.8	n
CCN(CC)S(=O)(=O)c1cccc(-c2nnc(SC(C)C(=O)NCCC3=CCCCC3)o2)c1 (configuration not stated)	n	n	n	n	n	14.0	n
O=C1c2ccccc2C(=O)N1CCCOCc1c[nH]c(=O)[nH]c1=O	n	n	n	n	n	n	x
CN(C)c1cccc(C(=O)NNC(=S)NC2CC3CCC2C3)c1 (configuration not stated)	n	x	n	n	n	n	x
COc1ccccc1-n1c(COc2ccccc2-c2ccccc2)nnc1SCC(=O)c1c(N)n(C)c(=O)n(C)c1=O	n	n	n	n	n	14.0	n
CCOC(=O)C1=C(Cc2ccc(OC)cc2)C(=O)c2ccccc2C1=O	n	n	n	n	n	12	n
Cc1ccc(C(=O)C(OC(=O)CCC(=O)Nc2cccc(C)c2)c2ccccc2)cc1 (configuration not stated)	n	n	n	n	n	13	n
CSc1nnc2c3ccccc3c3ccccc3c2n1	n	n	n	n	n	13	n
O=C(Nc1cccc(F)c1)c1sc(Cl)nc1-c1ccccc1	n	n	n	n	n	n	x
CCCCOC(=O)c1ccc(NC(=O)/C=C/c2cccs2)cc1	n	n	n	n	n	15	n
O=C(Nc1ccccc1-c1nnc(SCc2ccccc2)o1)c1ccccc1	n	n	n	n	n	19	n
COC(=O)c1ccc(C(=O)OC)c(NC(=O)CSc2nc(-c3ccco3)cc(C(F)(F)F)n2)c1	n	n	n	x	n	x	x
SMILES	NPY2 pot ag	NPY Y2 blocker	NPY-Y1 PAM-ag	WT yeast gro inh	NPY Y1 blocker	RAM inhibit	RAM efflux-def
CCOC(=O)C1C(=O)C=C(c2cccc(NS(C)(=O)=O)c2)CC1c1ccco1 (configuration not stated)	n	n	n	n	n	n	x
CC(=O)c1ccc(N(C(=O)CS(=O)CC(=O)Nc2ccc(F)cc2)C(C(=O)NC2CCCCC2)c2cccs2)cc1 (configuration not stated)	n	n	n	n	n	18	n
Cc1ccc(C)c(C(=O)COC(=O)c2cc([N+](=O)[O-])ccc2NCCO)c1	n	n	n	60.1	n	13.3	n
O=C(COC(=O)c1cc(-c2ccc(Cl)s2)nc2ccccc12)NCc1ccco1	n	n	n	n	n	11.5	n
Cc1ccc(C(=O)NCC(=O)Nc2ccc(C)c(S(=O)(=O)Nc3ccc(Cl)cc3)c2)s1	n	x	n	n	n	n	x
Cc1ccc(C(=O)CNc2ccccc2C)cc1	n	n	n	n	n	n	x
Cc1noc(NS(=O)(=O)c2ccc(N/C=C\C(=O)c3cccs3)cc2)c1C	n	x	n	n	n	12.0	n
O=S(=O)(c1ccc(C(F)(F)F)cc1)N1CCCN(c2ccc(C(F)(F)F)cn2)CC1	n	x	n	x	x	x	x
CCOC(=O)c1c(NC(=O)CSc2nnc(Cc3ccccc3)o2)sc(C)c1C	n	n	n	n	n	14	n
CCOC(=O)C(=Cc1ccc(OCc2ccc([N+](=O)[O-])cc2)c(OC)c1)C(=O)OCC	n	n	n	n	n	15.7	n
CCOC(=O)c1c(-c2cccs2)csc1NC(=O)COC(=O)c1c(C)noc1C	n	n	n	n	n	12	n
COc1ccccc1S(=O)(=O)Cc1ccc(C(=O)N2CCN(c3cccc(Cl)c3)CC2)o1	n	n	n	n	n	n	x
O=C(NCc1ccco1)C1CC(=O)N(c2ccc(Cl)cc2)C1 (configuration not stated)	n	x	n	n	n	n	x
CC(Oc1ccc(-c2ccccc2)c(F)c1)c1ccn(S(=O)(=O)c2ccc(Br)cc2)n1 (configuration not stated)	n	n	n	n	n	11.8	n
COc1cc(/C=C/c2cc(C(=O)O)c3ccccc3n2)cc(OC)c1O	n	x	n	n	n	12.0	n
Cc1ccc(N(C)S(=O)(=O)c2cccc(C(=O)Nc3nnc(C4CC4)s3)c2)cc1	n	x	n	n	n	n	x
O=C(N/N=C/c1cc2ccccc2nc1Cl)c1ccncc1	n	x	n	n	n	n	x
CCCn1nnnc1NCc1ccccc1OCc1cccs1	n	n	n	n	n	n	x
Cc1ccc(S(=O)(=O)N2CCC(=O)N(C(COCc3cccc(C)c3)Cc3ccccc3)CC2)cc1 (configuration not stated)	n	n	n	n	n	13.7	n
O=C(C1=C[C@@H](c2ccc(Br)cc2)C[C@@H](OCc2ccc(CO)cc2)O1)N1CCN(Cc2ccccc2)CC1	n	x	n	n	n	n	x
O=C(CCCOc1ccc(Cl)cc1Cl)N/N=C/c1ccccc1	n	n	n	n	n	12.3	n
